# Reference: ChEMBL document CHEMBL1136983, “Synthesis, cleavage, and antifungal activity of a number of novel, water-soluble ester prodrugs of antifungal triazole CS-758” (Bioorg Med Chem Lett, 2009)
# The source made the active and inactive calls. No cut-off for these calls is given here.
# What was measured:
# [1] = Solubility in water; format: physicochemical
# [2] = Bioavailability in rat at 2 mg/kg, iv; format: ADME, organism-based; conditions: in vivo
# Summary of the method: (§1)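 Rats received a single iv dose of prodrug at 2 mg/kg, and plasma CS-758 was followed over time (average of three rats). Bioavailability (%) = AUC of CS-758 after iv prodrug / AUC of CS-758 after iv CS-758 dissolved in polyethylene glycol solution × 100.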
# Candida albicans = assay: Antifungal activity against Candida albicans SANK 51486 infected in mouse at 0.2 to 20 mg/kg, iv administered 2 hrs post infection measured after 24 hrs; format: functional, organism-based
# Summary of the method: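 Mouse systemic Candida albicans infection, challenge 4.2 × 10⁵ CFU/mouse. Single dose 2 h after challenge, at 0.2, 2 or 20 mg/kg, vehicle controls. Kidney viable cell counts taken at 24 h. Mean + S.E., n = 8 per group, significance at p<0.05 and p<0.001.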
# Rattus norvegicus = assay: Half life in rat assessed as CS-758 elimination at 2 mg/kg, iv; format: ADME, organism-based; parameters: dose 2 mg/kg, route intravenous; conditions: in vivo; summary of the method: as §1
# [3] = Cmax in rat at 2 mg/kg, iv; format: ADME, organism-based; parameters: dose 2 mg/kg, route intravenous; conditions: in vivo; summary of the method: as §1
# Liver microsomes [4] = assay: Metabolic stability in human liver microsomes assessed as formation of (2R,3R)-3-((2R,5r)-2-((1E,3E)-4-(4-cyano-2-fluorophenyl)buta-1,3-dienyl)-1,3-dioxan-5-ylthio)-2-(2,4-difluorophenyl)-1-(1H-1,2,4-triazol-1-yl)butan-2-yl 2-hydroxyacetate after 120 mins; format: ADME, Microsome; conditions: 2 h
# Liver microsomes [5] = assay: Metabolic stability in human liver microsomes assessed as formation of (2R,3R)-3-((2R,5r)-2-((1E,3E)-4-(4-cyano-2-fluorophenyl)buta-1,3-dienyl)-1,3-dioxan-5-ylthio)-2-(2,4-difluorophenyl)-1-(1H-1,2,4-triazol-1-yl)butan-2-yl 2-hydroxyacetate after 30 mins; format: ADME, Microsome; conditions: 0.5 h
compound,measurement,setting,value
C[C@@H](S[C@H]1CO[C@H](/C=C/C=C/c2ccc(C#N)cc2F)OC1)[C@@](Cn1cncn1)(OC(=O)C[N+](C)(C)C)c1ccc(F)cc1F.[Cl-],solubility,[1],> 10000 µg/mL
same,bioavailability,[2],3.3%
C[C@@H](S[C@H]1CO[C@H](/C=C/C=C/c2ccc(C#N)cc2F)OC1)[C@@](Cn1cncn1)(OC(=O)CO)c1ccc(F)cc1F,solubility,[1],< 1000 µg/mL
C[C@@H](S[C@H]1CO[C@H](/C=C/C=C/c2ccc(C#N)cc2F)OC1)[C@@](Cn1cncn1)(OC(=O)CN)c1ccc(F)cc1F,solubility,[1],< 1000 µg/mL
C[C@@H](S[C@H]1CO[C@H](/C=C/C=C/c2ccc(C#N)cc2F)OC1)[C@@](Cn1cncn1)(OC(=O)CCN)c1ccc(F)cc1F,solubility,[1],< 1000 µg/mL
C[C@@H](S[C@H]1CO[C@H](/C=C/C=C/c2ccc(C#N)cc2F)OC1)[C@@](Cn1cncn1)(OP(=O)([O-])O)c1ccc(F)cc1F.[Na+],solubility,[1],> 30000 µg/mL
same,Activity,Candida albicans,Active
same,t1/2,Rattus norvegicus,5.7 h
C[C@@H](S[C@H]1CO[C@H](/C=C/C=C/c2ccc(C#N)cc2F)OC1)[C@](O)(Cn1cncn1)c1ccc(F)cc1F [EMBECONAZOLE],Cmax,[3],1300 ng/mL
same,bioavailability,[2],3.3%
C[C@@H](S[C@H]1CO[C@H](/C=C/C=C/c2ccc(C#N)cc2F)OC1)[C@@](Cn1cncn1)(OC(=O)COC(=O)CCC(=O)[O-])c1ccc(F)cc1F.[Na+],solubility,[1],> 10000 µg/mL
same,Activity,Liver microsomes [4],Active
same,Activity,Liver microsomes [5],Active
C[C@@H](S[C@H]1CO[C@H](/C=C/C=C/c2ccc(C#N)cc2F)OC1)[C@@](Cn1cncn1)(OC(=O)CN(C)C)c1ccc(F)cc1F,solubility,[1],< 1000 µg/mL
C[C@@H](S[C@H]1CO[C@H](/C=C/C=C/c2ccc(C#N)cc2F)OC1)[C@@](Cn1cncn1)(OC(=O)COP(=O)([O-])O)c1ccc(F)cc1F.[Na+],solubility,[1],> 10000 µg/mL
same,Activity,Liver microsomes [4],Active
same,Activity,Liver microsomes [5],Active
